Laboratory results published in ChEMBL document CHEMBL1142057, “Inhibition of the G2 DNA damage checkpoint by oliveroline isolated from Duguetia odorata” (J Nat Prod, 2007).
Activity calls are given as the source filed them. No cut-off for these calls is given here.

Tests used:
[1] = test system: MCF7; assay: Inhibition of cell proliferation in MCF7 mp53 cells in presence of 6.5 Gy [60Co]-induced DNA damage; type: functional, cell-based; details: Homo sapiens
In short: (§1)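 MCF-7 mp53 cells seeded at 1000 cells/well and grown overnight. Compound applied over a concentration range for 24 h (DMSO ≤1% final), then irradiated with 0 or 6.5 Gy. Compound removed 24 h later and cells grown in fresh medium until untreated cells neared confluence (typically 4-6 days). Proliferation read by MTT, 2 h at 37 °C, SDS/DMF solubilisation, absorbance 570 nm. IC50 reported.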

[2] = test system: MCF7; assay: Inhibition of cell proliferation in MCF7 mp53 cells in absence of 6.5 Gy [60Co]-induced DNA damage; type: functional, cell-based; details: Homo sapiens; in short: as §1
[3] = test system: MCF7; assay: Inhibition of 6.5 Gy [60Co]-induced G2 DNA damage check point in MCF7 mp53 cells at >10 uM; type: functional, cell-based; details: Homo sapiens
In short: (§2)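 MCF-7 mp53 cells seeded at 2 × 10^5 cells/dish, cultured 24 h, then given 6.5 Gy (60Co, 1.2 Gy/min). Sixteen hours later (90% in G2), compound added with 100 ng/mL nocodazole for 8 h. Cells fixed in 70% EtOH, stained with mitosis-specific antibody GF-7 and propidium iodide. 20 000 events per sample read by flow cytometry as % cells escaping G2 arrest. DMSO carrier control.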

[4] = test system: MCF7; assay: Inhibition of 6.5 Gy [60Co]-induced G2 DNA damage check point in MCF7 mp53 cells; type: functional, cell-based; details: Homo sapiens; in short: as §2
[5] = test system: MCF7; assay: Inhibition of 6.5 Gy [60Co]-induced G2 DNA damage check point in MCF7 mp53 cells at 10 uM; type: functional, Homo sapiens; design: scale not given: the % may be the effect or the level left; in short: as §2
[6] = target: T1, Serine/threonine-protein kinase Chk1 (Homo sapiens) (UniProt O14757); assay: Inhibition of Chk1
T1 sequence (whole entry): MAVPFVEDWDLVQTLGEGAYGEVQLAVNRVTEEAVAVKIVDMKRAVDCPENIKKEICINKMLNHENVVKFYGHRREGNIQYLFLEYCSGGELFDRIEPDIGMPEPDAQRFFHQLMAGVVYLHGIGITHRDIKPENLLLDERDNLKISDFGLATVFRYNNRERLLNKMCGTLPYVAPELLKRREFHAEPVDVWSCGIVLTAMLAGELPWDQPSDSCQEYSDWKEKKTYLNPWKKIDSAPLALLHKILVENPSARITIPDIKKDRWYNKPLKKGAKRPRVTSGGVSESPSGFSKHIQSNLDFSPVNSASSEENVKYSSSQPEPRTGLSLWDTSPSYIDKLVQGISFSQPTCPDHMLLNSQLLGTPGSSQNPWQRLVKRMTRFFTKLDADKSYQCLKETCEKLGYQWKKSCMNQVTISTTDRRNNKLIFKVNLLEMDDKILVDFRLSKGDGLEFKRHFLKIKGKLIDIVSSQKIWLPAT

[7] = test system: MCF7; assay: Inhibition of 6.5 Gy [60Co]-induced G2 DNA damage check point in MCF7 mp53 cells at 50 uM; type: functional, Homo sapiens; design: scale not given: the % may be the effect or the level left; in short: as §2

| Activity [6] | Compound | IC50 [1] [µM] | IC50 [2] [µM] | Activity [3] | Activity [4] | Activity [5] [%] | Activity [7] [%] |
| --- | --- | --- | --- | --- | --- | --- | --- |
| – | COc1cc2c(cc1O)CC[n+]1cc3cc(OC)c(OC)cc3cc1-2 [DEHYDRODISCRETINE] | 7 | 25 | inactive | inactive | – | – |
| – | O=C1NC(=O)c2c1c1c3ccccc3[nH]c1n1cncc21 [ISOGRANULATIMIDE] | – | – | – | – | 35 | – |
| inactive | CN1CCc2cc3c(c4c2[C@H]1[C@@H](O)c1ccccc1-4)OCO3 [OLIVEROLINE] | 20 | 45 | Active | Dose-dependent effect | – | 35 |
| – | COc1cc2c(cc1OC)-c1cc3cc(OC)c(OC)cc3c[n+]1CC2 [PSEUDOPALMATINE] | 80 | 250 | inactive | inactive | – | – |
